Assay outcomes deposited in PubChem BioAssay by Broad Institute.
Rows were chosen to be rich in hits. Some 3.1% of all compounds tested hit in one or more screens of this group.
rRNA inh HTS – inhibitors of bacterial rRNA selective over humanized ribosomes | GFP signal change (wild-type ribosome), % (concentration not given with the values) | E. coli WT GFP vs humanized-ribosome RFP mutants, fluorescence, 24 h; hits give low values; DMSO median 0, no signal -100 | actives 1.6% (n = 350,000);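 active = significant combined selectivity score with lowered wild-type GFP, culture density cut under 30%, mutant RFP and density less affected; inactive = any of these conditions unmet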
E-sel inducer – induces E-selectin expression in human endothelial cells; P16581; HUVEC E-selectin immunofluorescence imaging; normalized: neutral wells 0, TNF-alpha wells 100; activation, % at 7.58 µM; actives 0.37% (n = 260,000); AID 686992;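 active = mean E-selectin-positive cell signal at least 10% of the positive control, reached in at least 60% of replicates, without over 20% cell loss; inconclusive = no rule given, readout overlaps actives, possibly toxicity-flagged; inactive = the rest, including those meeting only one limit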
Target sequence (P16581 whole entry, looked up): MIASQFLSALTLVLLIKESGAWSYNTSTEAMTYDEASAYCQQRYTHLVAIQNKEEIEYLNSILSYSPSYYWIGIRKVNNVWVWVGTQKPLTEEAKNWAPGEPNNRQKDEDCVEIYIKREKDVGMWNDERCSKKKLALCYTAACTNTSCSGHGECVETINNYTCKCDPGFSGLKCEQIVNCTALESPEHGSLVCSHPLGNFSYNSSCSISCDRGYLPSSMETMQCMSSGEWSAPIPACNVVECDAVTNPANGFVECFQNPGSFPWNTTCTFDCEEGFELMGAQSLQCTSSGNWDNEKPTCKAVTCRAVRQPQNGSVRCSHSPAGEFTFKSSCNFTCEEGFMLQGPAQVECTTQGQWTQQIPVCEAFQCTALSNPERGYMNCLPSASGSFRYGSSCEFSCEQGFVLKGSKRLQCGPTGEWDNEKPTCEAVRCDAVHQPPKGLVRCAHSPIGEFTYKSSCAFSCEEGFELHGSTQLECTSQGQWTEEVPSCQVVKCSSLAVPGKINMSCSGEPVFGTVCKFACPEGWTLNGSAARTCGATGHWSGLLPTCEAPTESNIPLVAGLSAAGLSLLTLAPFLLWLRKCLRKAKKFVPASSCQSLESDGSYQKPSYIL
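Read-out basis: % PE-positive cells; Test system: HUVEC primary endothelial cells; Technique: immunofluorescence imaging; Dosing: single-point compound dose.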
Cneo AK release – causes C. neoformans cell lysis; lysis activity, % at 15 µM; AID 651654; actives 0.2% (n = 360,000); adenylate kinase release luminescence, 4 h; normalised: neutral wells 0, clomiphene wells 100;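 active = mean lysis activity across replicates of at least 80%, whatever share of replicates individually reach that level; inactive = mean lysis activity below 80%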
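read-out = cell lysis signal | test system = log-phase Cryptococcus neoformans yeast cells | input = cells at 5 × 10^6 per mL | medium = fresh YPD growth medium | signal = luminescent adenylate kinase detection reagent | timing = 4 h at 37 °C static, read 1 h later | dosing = single dose | controls = Clomiphene as positive lysis control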
DENV2 CPE rescue – protects cells from dengue virus 2 cytopathic effect. actives 1.7% (n = 350,000). DENV2-infected cells, cytopathic effect rescue, plate reader. CPE inhibition, % at 9.99 µM; in the data active = CPE inhibition above about 20%, passing the limit was not always enough; inconclusive = no clear call, values can overlap the other calls; tested in BHK-21 cells;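 also: 0% = median of neutral control wells and 100% = median of positive control wells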
miR122 inh – miR-122 inhibition in Huh7 cells; Huh7 miR-122 Renilla luciferase sensor, 48 h; neutral wells = 0, positive control = 100; activation (reporter increase), % at 12.5 µM; actives 0.3% (n = 340,000); AID 602342;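 active = mean replicate activation score at least 90 and every replicate individually at or above 90; inconclusive = only one of the two criteria met; inactive = neither criterion met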;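 also: higher luciferase means less miR-122 activity so hits act as miR-122 inhibitors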
Active calls of the source: *; ? = inconclusive; nt = not tested or not shown; [ ] = remark or other dose.

SMILES	rRNA inh HTS	E-sel inducer	Cneo AK release	DENV2 CPE rescue	miR122 inh
CCOC(=O)c1[nH]c(C)c(C(=O)OCC(=O)N2CC(=O)Nc3ccccc32)c1C	12.8	-1.3	-2.0	70.9*	0.6
C[C@@H]1CCCCO[C@H](CN(C)Cc2ccc(C(F)(F)F)cc2)[C@@H](C)CN([C@@H](C)CO)C(=O)c2cc(NC(=O)CCC(F)(F)F)ccc2O1	3.3	0.7	1.0	20.5*	1.8[16.7 µM]
O=C(NNCc1ccc(O)cc1)c1ccccc1Cl	19.9	nt	-2.7	74.9*	-1.7
CCOc1ccc(/C=C2\SC(=S)N(CCC(=O)O)C2=O)cc1	-27.4*	nt	nt	0.9	nt
C[C@@H]1CCCn2nncc2COCCNC1=O	6.6	nt	nt	nt	nt
O=S1(=O)CC(N2CCN(Cc3ccccc3F)CC2)CN1Cc1cn(Cc2ccc(Cl)cc2)nn1 (stereo not drawn)	-18.6*	3.0	nt	10.3	nt
Cc1ccc(S(=O)(=O)N(C)C[C@H]2Oc3ccc(NS(=O)(=O)c4cn(C)cn4)cc3CC(=O)N([C@H](C)CO)C[C@H]2C)cc1	-0.1	0.2	nt	nt	-3.7[16.7 µM]
COC(=O)c1sccc1NC(=O)c1ccc(C)o1	nt	nt	-0.6	nt	1.1
CCN(C[C@H]1N[C@@](CC)(C(=O)OC)[C@H]2C(=O)N(Cc3ccccc3)C(=O)[C@@H]12)C(=O)COc1ccccc1	-11.8	1.7	0.9	66.4*	nt
C[C@H](CO)N1C[C@H](C)[C@H](CN(C)S(=O)(=O)c2ccc(C#N)cc2)Oc2ncc(C#Cc3ccc(C(F)(F)F)cc3)cc2C1=O	-1.9	-0.1	nt	-1.9	nt
CCN(CC)S(=O)(=O)c1ccc(NC(=O)COC(=O)CNC(=O)C2CCCCC2)cc1	8.7	-0.2	3.3	62.6*	-5.1
Cc1nc([N+](=O)[O-])c(C(=O)OCc2ccccc2)n1C	2.6	nt	3.3	2.4	-2.4
COc1cc(C(=O)NCC(=O)NCC2COc3ccccc3O2)cc(OC)c1OC (stereo not drawn)	12.5	-0.1	0.2	5.2	-2.0
CCOC(=O)Cc1csc(NC(=S)NC(=O)c2ccccc2C)n1	-19.9*	nt	2.8	-2.9	3.7
C[C@@H]1CN([C@H](C)CO)C(=O)c2cccc(NS(=O)(=O)c3cccs3)c2O[C@H]1CN(C)Cc1ccc(C(F)(F)F)cc1	-2.8	-2.0	-1.3	4.7	264.3*[16.7 µM]
COc1ccc(C)cc1NC(=O)NNC(=O)C1CCC(C(C)(C)C)CC1 (stereo not drawn)	-17.2*	2.2	2.1	2.1	-4.4
O=C(Cc1n[nH]c(=O)c2ccccc12)OCC(=O)N(Cc1ccccc1)Cc1ccccc1	-23.8*	-2.7	0.5	-1.1	-1.8
CC1CN(S(=O)(=O)c2cccc(C(=O)N(C)C3CCN(C)CC3)c2)CC(C)O1 (stereo not drawn)	nt	0.1	1.5	-2.7	-5.4
Cn1nc(-c2ccc(Cl)cc2)cc1NC(=O)Nc1ccccc1	-44.5*	0.0	2.6	-2.9	-1.6
CN(C)C(=O)c1cccc(-c2ccc([C@@H]3[C@@H](C#N)N(C(=O)C4CCC4)[C@@H]3CO)cc2)c1	1.5	1.4	2.3	25.9*	nt
O=S(=O)(Nc1nc(SCc2ccc(Cl)cc2)n[nH]1)c1ccc(F)cc1	-36.8	nt	-2.9	28.9*	-1.6
COc1ccc(CNC(=O)C[C@H]2C=C[C@H](NC(=O)CN(C)C)[C@@H](CO)O2)cc1	1.2	-0.1	1.0	8.3	nt
CNC[C@@H]1OCCCC[C@@H](C)Oc2ccc(NC(=O)Nc3c(C)noc3C)cc2C(=O)N([C@H](C)CO)C[C@H]1C	5.7	0.1	-5.4	21.8*	3.4[16.7 µM]
Cn1ccc2c(-c3cccc(C=O)c3)cc3c(c21)C1CCC3O1 (stereo not drawn)	3.4	-1.4	-2.8	50.3*	13.7
CO[C@H]1CN(C)C(=O)c2cc(NC(=O)Nc3cc(Cl)cc(Cl)c3)ccc2OC[C@H](C)NC[C@H]1C	-8.8	0.0	nt	nt	-12.0[16.7 µM]
SMILES	rRNA inh HTS	E-sel inducer	Cneo AK release	DENV2 CPE rescue	miR122 inh
CCOC(=O)Cc1csc(N/N=C/c2cccc([N+](=O)[O-])c2)n1	4.8	nt	-2.3	29.2*	nt
S=C(Nc1ccccc1Cl)N(Cc1ccccc1)Cc1cccnc1	-30.6	2.1	nt	3.1	nt
Cc1ccc(N2C(=O)[C@@H]3C(c4cccnc4)=NO[C@@H]3C2=O)c(C)c1	32.5	30.7*	nt	-3.3	nt
CC(Sc1nnnn1C1CC1)C(=O)Nc1cccc(S(=O)(=O)N2CCOCC2)c1 (stereo not drawn)	5.1	nt	-0.6	-4.5	5.7
C[C@H](CO)N1C[C@H](C)[C@H](CN(C)C(=O)Nc2ccc(F)cc2)OCCCC[C@H](C)Oc2ccc(NC(=O)c3ccccc3)cc2C1=O	-4.8	0.5	-1.8	83.8*	7.1[16.7 µM]
N=C1/C(=C\c2coc3ccccc3c2=O)C(=O)N=C2SC(c3ccncc3)=NN12	-15.2*	0.7	-6.7	0.1	-5.4
C[C@H](CO)N1C[C@H](C)[C@H](CN(C)S(C)(=O)=O)Oc2ccc(N(C)C)cc2CC1=O	4.1	0.0	-2.2	-7.3	1.3[16.7 µM]
Cc1nnc(SCC(=O)N(C)CC(=O)Nc2ccccc2Cl)s1	15.6	3.6	0.5	1.7	-3.6
COc1ccc(CNC(=O)C[C@H]2CC[C@H]3[C@H](COc4ccc(NC(=O)C5CC5)cc4C(=O)N3C)O2)cc1	-2.0	0.0	13.5	-1.8	13.9[16.7 µM]
CCN(C(=O)Cn1ccc(C(F)(F)F)n1)c1c(N)n(Cc2ccccc2)c(=O)[nH]c1=O	8.7	110.4*	-4.4	12.8	nt
C[C@H]1CN(C)C(=O)c2cccnc2O[C@H]1CN(C)S(C)(=O)=O	1.9	nt	nt	nt	nt
C[C@@H]1CN([C@@H](C)CO)S(=O)(=O)c2ccc(C#CC3CC3)cc2O[C@H]1CN(C)C(=O)Nc1cc(F)ccc1F	-5.6	0.0	nt	nt	12.0[16.7 µM]
COc1ccc(CC(=O)Nc2ccc(S(=O)(=O)Nc3ncccn3)cc2)cc1	nt	nt	0.3	nt	-7.0
COc1cccc(-c2ccc3c(c2)O[C@@H](CN(C)C(=O)C2CCOCC2)[C@@H](C)CN([C@H](C)CO)S3(=O)=O)c1	-4.8	0.1	-0.2	2.5	1.1[16.7 µM]
C/C=C/c1cnc2c(c1)C(=O)N([C@@H](C)CO)C[C@H](C)[C@@H](CN(C)Cc1cncnc1)O2	1.4	-0.1	-1.0	-8.9	nt
O=C(NCc1ccc(F)cc1)[C@@H]1[C@@H](CO)[C@@H]2Cn3c(cccc3=O)[C@@H]2N1CCC(F)(F)F	-0.3	-0.3	2.9	9.1	nt
COc1ccccc1N(CC(=O)N1CCCCCC1)S(=O)(=O)c1ccc(C)cc1	-13.1	-0.2	-1.1	14.9	41.3
C[C@@H]1CCCCO[C@@H](CN(C)C)[C@H](C)CN([C@H](C)CO)C(=O)c2cc(NS(=O)(=O)c3cn(C)cn3)ccc2O1	1.3	0.0	-0.5	0.4	-0.4[16.7 µM]
Cc1ccc(S(=O)(=O)N(C)C[C@@H]2Oc3ccc(NC(=O)NC4CCCCC4)cc3CC(=O)N([C@@H](C)CO)C[C@@H]2C)cc1	-1.9	1.9	-1.3	35.3*	-7.0[16.7 µM]
Cc1ccc(-n2c(SCC(=O)N3CCOCC3)nc(O)cc2=O)cc1	6.6	0.0	-1.4	68.9*	nt
N#C[C@@H]1[C@H](c2ccc(C#CC3CCCC3)cc2)[C@@H](CO)N1S(=O)(=O)c1ccccc1	-15.2	0.2	7.5	50.4*	nt
